Screening data from PubChem.
This is a sample that favours compounds with a hit; in the whole collection about 7.4% have one here.
JNK3 inh: inhibitors of human JNK3 kinase | 0.61% of 60,000 active | inhibition, % at 8 µM | AID 746 | purified JNK3 kinase activity, HTS; in the data active = inhibition above about 17%;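 also: 0% = DMSO and 100% = reference inhibitor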
Target sequence (P53779 whole entry, looked up): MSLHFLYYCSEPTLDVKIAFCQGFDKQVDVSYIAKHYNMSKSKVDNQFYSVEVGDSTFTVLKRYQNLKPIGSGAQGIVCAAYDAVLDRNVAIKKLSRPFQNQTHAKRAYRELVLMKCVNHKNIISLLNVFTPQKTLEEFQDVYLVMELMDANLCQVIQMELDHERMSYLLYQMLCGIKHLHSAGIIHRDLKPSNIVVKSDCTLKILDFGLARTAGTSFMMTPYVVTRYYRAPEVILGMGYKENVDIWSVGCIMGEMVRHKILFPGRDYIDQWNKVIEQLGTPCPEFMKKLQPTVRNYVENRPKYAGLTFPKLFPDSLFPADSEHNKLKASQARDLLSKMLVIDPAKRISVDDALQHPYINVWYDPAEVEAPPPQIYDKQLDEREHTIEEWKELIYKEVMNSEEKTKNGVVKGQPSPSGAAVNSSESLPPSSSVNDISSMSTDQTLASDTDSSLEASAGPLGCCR
M1 ag: activates the M1 muscarinic receptor; CHO-M1 cells, Fluo-4 calcium fluorescence, agonist mode; active compounds read high; B-score at 10 µM; AID 626; 3% of 64,000 active;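 active = fluorescence rise, raw or as B-score row- and column-corrected plate score, outside the 99.7% band of its plate's samples, either direction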
M1 antagonist: blocks the rat M1 muscarinic receptor response to acetylcholine. P08482. CHO-M1 cells, Fluo-4 calcium, ACh EC80 antagonist mode; active compounds read low. B-score at 10 µM. 3.4% of 64,000 active. AID 628;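 active = calcium fluorescence response, raw or row-and-column corrected B-score, differing from the plate sample mean either way at a set confidence level, mostly lower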
Jurkat tox 60K: cytotoxicity toward Jurkat cells | Jurkat E6.1 viability, ATP luminescence, 48 h | inhibition, % at 4 µM | 1.2% of 56,000 active | AID 463;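 active = inhibition above the mean inhibition of all tested compounds plus 3 SD, cut at about 28% in these data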
S1P1 ag-PAM: S1P1 (human) agonism or agonism potentiation | P21453 | S1P1 CRE-bla cells, forskolin, beta-lactamase FRET, potentiator mode; S1P1 agonist co-added at EC20, 2 nM; 100% = saturating reference agonist, 0% = basal | activation, % at 9.5 µM | 0.57% of 56,000 active | AID 449;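 active = activation above a cutoff set at the mean activation of all tested compounds plus 3 SD, cut at about 54% in these data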;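 also: forskolin at 4 µM as EC80 and the EC20 agonist is SEW2871; 100% = SEW2871 at its EC100 plus forskolin at EC80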
S1P3 ag: agonists of human S1P3 receptor; Q99500; S1P3 NFAT-BLA reporter cells, agonism, FRET ratio; relative to 1 µM S1P, basal subtracted; AID 373; activation, % at 4.5 µM; 0.1% of 60,000 active;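 active = activation above the screen-wide mean plus 3 SD, cut at about 4.5% in these data, passing the limit was not always enough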
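material = human S1P3 NFAT-BLA reporter CHO cells | schedule = 4 h compound at 37 °C, 2 h substrate at RT | measured by = fluorescent BLA substrate, ex 405 nm, em 460/535 nm ratio | controls = 1 µM S1P reference | replication = primary once, confirmation triplicate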
M1 agonist conf: confirmation of rat M1 muscarinic receptor agonists; shares compounds with M1 ag; CHO-M1 cells, Fluo-4 calcium fluorescence, agonist mode; actives lie on both sides; fluorescence change (max-min) at 10 µM; 19% of 1,700 active;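 active = fluorescence change differs from the solvent-only DMSO control mean at a set confidence level in both duplicate runs; inconclusive = differs from solvent-only control mean in just one of two runs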;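 also: an EC20 dose of acetylcholine follows compound addition during the same imaging run; raw fluorescence intensity difference in instrument units with no normalization to controls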
M4 ag counter: activates rat M4 receptor in counter-screen for M1 agonists. fluorescence change (max-min) at 10 µM. 9% of 1,700 active. CHO M4/Gqi5 cells, Fluo-4 calcium fluorescence, agonist mode; actives lie on both sides. shares compounds with M1 ag;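 active = fluorescence change differing from the plate's solvent-only control wells at 99.7% confidence in both duplicates, whether higher or lower; inconclusive = differs from solvent controls in only one of two duplicates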
M1 antag confirm: confirmation of rat M1 muscarinic receptor antagonists. shares compounds with M1 antagonist. CHO-M1 cells, Fluo-4 calcium, ACh EC80 antagonism; active compounds read low. calcium response (max-min fluorescence) at 10 µM. 43% of 1,700 active. AID 677;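 active = calcium response below the same-plate mean of wells given acetylcholine alone at its 80%-effect dose, minus 3 SD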;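 also: raw fluorescence intensity difference in arbitrary instrument units and not normalized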
mGluR4 antag: acts on human mGluR4 in M1 antagonist selectivity test; 0.9% of 1,700 active; shares compounds with M1 antagonist; CHO-mGluR4 calcium flux, Fluo-4 fluorescence, glutamate EC80; active compounds read low; fluorescence response (max-min) at 10 µM;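 active = fluorescence response below the plate's average for near-maximal glutamate wells, less 3 SD of those wells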;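 also: raw unnormalized fluorescence span taken in the window right after glutamate addition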
* marks the source's active call; other numbers are inactive results; ? = inconclusive; / = no result shown.

SMILES	JNK3 inh	M1 ag	M1 antagonist	Jurkat tox 60K	S1P1 ag-PAM	S1P3 ag	M1 agonist conf	M4 ag counter	others
C(#CCN1CCOCC1)COC/C=C/c1ccccc1	4	-0.19	0.24	8	4	0	/	/
COc1ccc2nc(NC(=O)CCc3nc(C4=CCN(C)CC4)no3)sc2c1	-3	5.1*	-0.23	-3	24	-2	-1.6	-41
O=C(C1CCN(c2nc3ccc(Br)cc3s2)CC1)N1CCC2(CC1)OCCO2	4	7.8*	-5.5*	26	28	-2	/	/
O=C(c1cc2c(s1)-c1ccccc1OC2)N1CCC2(CC1)OCCO2	-4	-0.25	-1.6	38*	-38	0	/	/
C[N+]12CCC(CC1)C(C#N)(N1CCOCC1)C2 (stereo not drawn)	2	-1	0.49	-1	-11	0	/	/
Cc1[nH]c2c(Cl)cccc2c1CCN	-6	0.22	-2.8*	5	5	-1	/	/	M1 antag confirm=621;mGluR4 antag=191
CC(C)OCCCNC(=O)c1c(N)n(CC2CCCO2)c2nc3ccccc3nc12 (stereo not drawn)	-5	0.022	-0.072	13	-30	2	/	/
Cc1c(N=Cc2c(O)n(CCc3ccccc3)c(=O)[nH]c2=O)c(=O)n(-c2ccccc2)n1C	6	0.66	-4.1*	/	15	-5	/	/	M1 antag confirm=243*;mGluR4 antag=236
CCN(CC)CCCNC(=O)c1c(O)c2ccccc2n(Cc2ccccc2)c1=O	3	-0.27	-5.4*	/	13	-2	/	/	M1 antag confirm=393*;mGluR4 antag=210
OC(COCc1ccc(Cl)cc1)CN1CC=C(c2ccccc2)CC1 (stereo not drawn)	2	-2.8*	-4*	2	14	0	-6.8	-22	M1 antag confirm=475*;mGluR4 antag=177
COc1cc(C2NCc3ccccc3-n3cccc32)ccc1O (stereo not drawn)	1	-1	-1.1*	-3	29	0	/	/	M1 antag confirm=554;mGluR4 antag=225
c1ccc(C(OCCN2CCNCC2)c2ccccc2)cc1	1	0.49	-14*	-8	-20	-1	/	/	M1 antag confirm=148*;mGluR4 antag=219
CCN(CC)c1ccc(N=Cc2c(O)n(-c3ccccc3C)c(=O)[nH]c2=O)cc1	-7	22*	-0.55	/	-1	-1	46	17
CCOc1ccc(-n2c(O)c(C=NCCN3CCNCC3)c(=O)[nH]c2=O)cc1	7	0.55	-0.032	/	0	-2	/	/
CCC(=NCCOc1ccc(Cl)cc1)c1c(O)n(C)c(=O)n(C)c1=O	0	11*	-1	/	62*	-7	-9.8	?
COc1ccc2c(c1)c(C(=O)CN1CCN(C)CC1)c(C)n2Cc1ccccc1	-1	2.6*	-0.47	-1	10	-1	?	-71
CN1CCN(C(=O)OC2c3nccnc3C(=O)N2c2ccc(Cl)cn2)CC1 (stereo not drawn)	-3	0.00076	-0.0062	10	2	-1	/	/
O=C1CN=C(c2ccccc2)c2oc3ccc(Br)cc3c2N1	2	0.018	0.17	-8	-31	-1	/	/
Cn1c(C(=O)O)c(CC(=O)N2CCN(Cc3ccccc3)CC2)c2ccccc21	-4	-0.11	-2.2	1	-4	0	/	/
COc1ccc(CC2C(=O)N(C)C(=O)N(C)C2=O)c(OC)c1	-4	6.5*	-3.6*	1	-46	0	-3.9	-24
O=C(O)c1nonc1-c1nonc1C(=O)O	5	0.35	-1.9	2	-20	-1	/	/
Cn1cc(C(=O)N2CCC3(CC2)OCCO3)c2c3ccccc3n(C)c2c1=O	-4	-0.089	0.0014	-4	-49	0	/	/
COc1ccc(CCN(C)Cc2c(F)cccc2F)cc1OC	1	0.018	0.59	-2	-19	-2	/	/
CCOC(=O)c1c(C)n(Cc2ccccc2)c2ccc(OCC(O)Cn3nc(C)nc3C)cc12 (stereo not drawn)	5	1.9	-1.5	6	-3	-1	/	/
COc1ccc(C2C(C(=O)N3CCC4(CC3)OCCO4)CC(=O)N2c2ccc(OC)cc2)cc1 (stereo not drawn)	/	-0.13	0.091	/	/	/	/	/
SMILES	JNK3 inh	M1 ag	M1 antagonist	Jurkat tox 60K	S1P1 ag-PAM	S1P3 ag	M1 agonist conf	M4 ag counter	others
Cc1ccc(S(=O)(=O)Nc2cc(C(=O)N3CCC4(CC3)OCCO4)ccc2N2CCCCC2)cc1	-4	2.8*	-0.42	-3	0	0	-9.9	-20
CCC(=O)N1c2ccc(S(=O)(=O)CCC(=O)N3CCC4(CC3)OCCO4)cc2CC1C (stereo not drawn)	-1	-0.86	1.5	-3	6	-1	/	/
CC(C)Cc1[nH]c(=O)c(C#N)c2c1CCC2	-13	-0.44	0.053	/	-18	-3	/	/
CC1CC2(O)c3nonc3CCC2N1O (stereo not drawn)	-8	-0.54	-0.2	3	-10	-1	/	/
CC(C)(C)c1nc(N2CCN(C(=O)c3ccco3)CC2)c2nnn(Cc3ccccc3Cl)c2n1	-1	4.2	-0.032	9	13	0	/	/
CC(C)NS(=O)(=O)c1ccc(OCC(=O)N2CCN(Cc3ccccc3)CC2)cc1	-2	-1.2	0.27	12	15	-1	/	/
CCC(=NCCN1CCCCC1)c1c(O)n(C)c(=O)n(C)c1=O	0	-0.35	-0.37	/	-4	-2	/	/
COc1cccc(CNC2CN3CCC2CC3)c1OC (stereo not drawn)	-4	0.22	-5.1*	-4	-15	0	/	/	M1 antag confirm=392*;mGluR4 antag=196
CSC(=Nc1ccccc1)c1c(O)n(C)c(=O)n(C)c1=O	8	0.11	-0.1	34*	19	1	/	/
CCOC(=O)/C(CCCN(CC)CC)=N\O	-2	-0.71	-2.9*	-3	-48	0	/	/	M1 antag confirm=251*;mGluR4 antag=221
Nc1c(C(=O)OC2CCCCC2)c2nc3ccccc3nc2n1CC1CCCO1 (stereo not drawn)	5	4.1*	0.2	-4	-9	0	-8.5	-46
CCCNS(=O)(=O)c1ccc(OCC(=O)N2CCN(Cc3ccc4c(c3)OCO4)CC2)cc1	7	-1.2	-0.36	31*	27	-2	/	/
CCn1nc(-c2cccs2)nc2c(=O)n(C)c(=O)nc1-2	47*	0.32	0.17	36*	96*	-2	/	/
CC(=NCc1ccc2c(c1)OCO2)c1c(O)n(C)c(=O)n(C)c1=O	3	-1.1	0.059	3	-8	-1	/	/
